How the values were obtained:
DNA = assay: Binding affinity to calf thymus double stranded DNA; type: nucleic-acid assay; conditions: Bos taurus
Method in brief: (§1)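 UV-vis absorption titration: increasing concentrations of dsDNA (calf thymus DNA, poly[d(A-T)]2 or poly[d(G-C)]2) added to ligand in buffer. Hypochromicity and red-shift of the long-wavelength absorption band were followed. Binding constants were obtained by the half-reciprocal plot method.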

[1] = Binding affinity to double stranded poly[d[A-T)]2 DNA; conditions: Homo sapiens; method in brief: as §1
[2] = Binding affinity to double stranded poly[d[G-C)]2 DNA; conditions: Homo sapiens; method in brief: as §1
[3] = target: T1, DNA topoisomerase I (Leishmania donovani donovani) (UniProt Q9NJG8); assay: Inhibition of Leishmania donovani topoisomerase 1-induced relaxation activity assessed as recovery of supercoiled DNA at 50 uM
T1 sequence (whole entry): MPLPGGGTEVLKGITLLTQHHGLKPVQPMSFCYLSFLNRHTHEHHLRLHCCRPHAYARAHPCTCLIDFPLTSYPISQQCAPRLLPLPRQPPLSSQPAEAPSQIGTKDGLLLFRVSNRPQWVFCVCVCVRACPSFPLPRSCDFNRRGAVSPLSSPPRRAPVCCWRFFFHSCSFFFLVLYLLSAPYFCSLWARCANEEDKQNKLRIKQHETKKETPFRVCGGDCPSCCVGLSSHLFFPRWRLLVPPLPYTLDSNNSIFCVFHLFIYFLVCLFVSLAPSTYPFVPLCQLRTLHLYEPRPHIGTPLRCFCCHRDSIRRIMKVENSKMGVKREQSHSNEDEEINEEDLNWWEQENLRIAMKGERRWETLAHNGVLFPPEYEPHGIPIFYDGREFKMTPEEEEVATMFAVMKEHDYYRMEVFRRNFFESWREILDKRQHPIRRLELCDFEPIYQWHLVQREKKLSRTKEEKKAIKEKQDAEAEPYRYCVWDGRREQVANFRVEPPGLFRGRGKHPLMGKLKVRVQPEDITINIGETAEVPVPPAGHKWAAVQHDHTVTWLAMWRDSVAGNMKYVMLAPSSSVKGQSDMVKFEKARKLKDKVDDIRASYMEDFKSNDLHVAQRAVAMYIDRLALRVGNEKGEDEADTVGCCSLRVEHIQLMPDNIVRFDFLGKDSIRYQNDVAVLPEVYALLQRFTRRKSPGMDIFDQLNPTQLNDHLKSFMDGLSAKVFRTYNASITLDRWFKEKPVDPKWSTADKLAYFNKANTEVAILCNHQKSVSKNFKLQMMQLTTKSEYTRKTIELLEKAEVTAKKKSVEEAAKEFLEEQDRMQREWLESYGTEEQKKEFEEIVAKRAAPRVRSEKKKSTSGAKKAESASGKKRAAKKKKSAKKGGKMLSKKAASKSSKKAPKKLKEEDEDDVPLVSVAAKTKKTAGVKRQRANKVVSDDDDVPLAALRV

[4] = target: T1, DNA topoisomerase I (Leishmania donovani donovani); assay: Inhibition of Leishmania donovani topoisomerase 1-induced relaxation activity assessed as recovery of supercoiled DNA at 10 uM
[5] = target: T1, DNA topoisomerase I (Leishmania donovani donovani); assay: Inhibition of Leishmania donovani topoisomerase 1-induced relaxation activity assessed as recovery of supercoiled DNA at 20 uM

SMILES	Ka (DNA)	Ka [1]	Ka [2]	inhibition [3] [%]	inhibition [4] [%]	inhibition [5] [%]
CN(C)CCCOc1ccc(-c2nc3ccc4c(c3[nH]2)C(=O)c2ccccc2C4=O)cc1	2.1 10^5/M	4.1 10^5/M	3 10^5/M	5	–	–
O=C1c2ccccc2C(=O)c2c1ccc1nc(-c3cccnc3)[nH]c21	–	–	–	80	9	15
O=C1c2ccccc2C(=O)c2c1ccc1nc(-c3ccc(OCCCn4cnnn4)cc3)[nH]c21	0.5 10^5/M	0.5 10^5/M	0.3 10^5/M	95	80	92
CC[C@@]1(O)C(=O)OCc2c1cc1n(c2=O)Cc2cc3ccccc3nc2-1	–	–	–	65	39	55
O=C1c2ccccc2C(=O)c2c1ccc1nc(-c3ccc(OCCCN4CCOCC4)cc3)[nH]c21	0.6 10^5/M	1.1 10^5/M	0.5 10^5/M	92	46	77
CN1CCN(CCCOc2ccc(-c3nc4ccc5c(c4[nH]3)C(=O)c3ccccc3C5=O)cc2)CC1	1 10^5/M	2.8 10^5/M	1.9 10^5/M	10	–	–
O=C1c2ccccc2C(=O)c2c1ccc1nc(-c3ccc(OCCCn4ccnc4)cc3)[nH]c21	1.1 10^5/M	1.8 10^5/M	0.6 10^5/M	91	62	77
O=C1c2ccccc2C(=O)c2c1ccc1nc(-c3ccccn3)[nH]c21	–	–	–	75	9	20
O=C1c2ccccc2C(=O)c2c1ccc1nc(-c3ccc(OCCCN4CCN(CCO)CC4)cc3)[nH]c21	1.9 10^5/M	3 10^5/M	2.2 10^5/M	5	–	–
CCN(CC)CCCOc1ccc(-c2nc3ccc4c(c3[nH]2)C(=O)c2ccccc2C4=O)cc1	1.9 10^5/M	3.2 10^5/M	2.3 10^5/M	10	–	2
